Experimental data published in ChEMBL document CHEMBL1144050, “Two novel acetogenins, annoglaxin and 27-hydroxybullatacin, from Annona glabra” (J Nat Prod, 1999).
≈ marks a conversion by molar mass, not a printed value.

How the values were obtained:
MCF7 = assay: Cytotoxicity against human MCF7 cells after 7 days by MTT assay; format: functional
Method in brief: (§1)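 Standard 7-day MTT cytotoxicity assay on human tumour lines: A-549 (lung carcinoma), MCF-7 (breast carcinoma), HT-29 (colon adenocarcinoma), A-498 (kidney carcinoma), PC-3 (prostate adenocarcinoma), PACA-2 (pancreatic carcinoma). Adriamycin was run as the positive control standard.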

A498 = assay: Cytotoxicity against human A498 cells after 7 days by MTT assay; format: functional; conditions: for EC50: Homo sapiens, A498, 168 h, read-out: ED50 (the source's name); method in brief: as §1
MIA PaCa-2 = assay: Cytotoxicity against human PACA2 cells after 7 days by MTT assay; format: functional; conditions: for EC50: Homo sapiens, MIA PaCa-2, 168 h, read-out: ED50 (the source's name); method in brief: as §1
PC-3 = assay: Cytotoxicity against human PC-3 cells after 7 days by MTT assay; format: functional; conditions: for EC50: Homo sapiens, PC-3, 168 h, read-out: ED50 (the source's name); method in brief: as §1
Artemia salina = assay: (§2) Toxicity in brine shrimp; format: organism-based; conditions: in vivo
HT-29 = assay: Cytotoxicity against human HT29 cells after 7 days by MTT assay; format: functional; conditions: for EC50: Homo sapiens, HT-29, 168 h, read-out: ED50 (the source's name); method in brief: as §1
A549 = assay: Cytotoxicity against human A549 cells after 7 days by MTT assay; format: functional; conditions: A549, 168 h, read-out: ED50 (the source's name); method in brief: as §1
[1] = as §2; format: organism-based; conditions: artemia salina, in vivo

Compound	ED50 (MCF7)	ED50 (A498)	ED50 (MIA PaCa-2)	ED50 (PC-3)	LC50 (Artemia salina)	ED50 (HT-29)	EC50 (A549)	EC50 (A498)	EC50 (MIA PaCa-2)	EC50 (PC-3)	LC50 [1]	EC50 (HT-29)	EC50 (MCF7; Homo sapiens, MCF7, 168 h, read-out: ED50 (the source's name))
CCCCCCC[C@H](O)CC[C@H](O)[C@H]1CC[C@H]([C@H]2CC[C@H]([C@H](O)CCCCCCCCCC[C@@H](O)CC3=C[C@H](C)OC3=O)O2)O1	7.8 ×10⁻⁴ ug/ml	3.1 ×10⁻⁸ ug/ml	<1 ×10⁻⁹ ug/ml	<1 ×10⁻⁹ ug/ml	4.3 ×10⁻² ug/ml	1.8 ×10⁻⁵ ug/ml	0.0021 µg/mL (≈ 0.00329 µM)						
CCCCCCCCCC[C@H](O)C[C@@H](O)[C@H]1CC[C@H]([C@H](O)CCC(=O)CCC[C@H](O)CCCCCC2=C[C@H](C)OC2=O)O1 [ANNOGLAXIN]	4.3 ×10⁻⁴ ug/ml						1.1 µg/mL (≈ 1.8 µM)	1.8 µg/mL (≈ 2.95 µM)	1.6 µg/mL (≈ 2.62 µM)	0.87 µg/mL (≈ 1.42 µM)	0.29 µg/mL (≈ 0.475 µM)	0.18 µg/mL (≈ 0.295 µM)	
COc1cccc2c1C(=O)c1c(O)c3c(c(O)c1C2=O)C[C@@](O)(C(=O)CO)C[C@@H]3O[C@H]1C[C@H](N)[C@H](O)[C@H](C)O1 [DOXORUBICIN]							0.0013 µg/mL (≈ 0.00239 µM)	0.0019 µg/mL (≈ 0.0035 µM)	0.0043 µg/mL (≈ 0.00791 µM)	0.02 µg/mL (≈ 0.0368 µM)		0.01 µg/mL (≈ 0.0184 µM)	0.09 µg/mL (≈ 0.166 µM)
